ChEMBL document CHEMBL3227960, “Inhibition of uptake of catecholamines by benzylamine derivatives” (J Med Chem, 1979)

Key:
[1] = Inhibition of [3H]norepinephrine reuptake at NET in Sprague-Dawley rat brain cortical synaptosomes incubated for 5 mins prior to [3H]norepinephrine addition measured after 3 mins by scintillation counting analysis; format: subcellular; conditions: read-out: I50
How it was run: (§1)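 Crude P2 synaptosomes from male Sprague-Dawley rat striatum (dopamine) or cerebral cortex (norepinephrine), prepared at 0 °C in 0.32 M sucrose. Tritiated substrate 0.1 μM, 37 °C. Uptake quenched with cold saline plus 100 μM unlabelled substrate, then filtered. 0 °C blanks subtracted. Three inhibitor concentrations, each in triplicate. I50 taken where A0/A1 = 2, by linear regression against concentration.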

[2] = biological target: Sodium-dependent dopamine transporter (Rattus norvegicus, UniProt P23977); assay: Inhibition of [3H]dopamine reuptake at DAT in Sprague-Dawley rat brain striatal synaptosomes incubated for 5 mins prior to [3H]dopamine addition measured after 3 mins by scintillation counting analysis; format: subcellular; conditions: read-out: I50; how it was run: as §1
Sodium-dependent dopamine transporter, sequence (P23977 whole entry): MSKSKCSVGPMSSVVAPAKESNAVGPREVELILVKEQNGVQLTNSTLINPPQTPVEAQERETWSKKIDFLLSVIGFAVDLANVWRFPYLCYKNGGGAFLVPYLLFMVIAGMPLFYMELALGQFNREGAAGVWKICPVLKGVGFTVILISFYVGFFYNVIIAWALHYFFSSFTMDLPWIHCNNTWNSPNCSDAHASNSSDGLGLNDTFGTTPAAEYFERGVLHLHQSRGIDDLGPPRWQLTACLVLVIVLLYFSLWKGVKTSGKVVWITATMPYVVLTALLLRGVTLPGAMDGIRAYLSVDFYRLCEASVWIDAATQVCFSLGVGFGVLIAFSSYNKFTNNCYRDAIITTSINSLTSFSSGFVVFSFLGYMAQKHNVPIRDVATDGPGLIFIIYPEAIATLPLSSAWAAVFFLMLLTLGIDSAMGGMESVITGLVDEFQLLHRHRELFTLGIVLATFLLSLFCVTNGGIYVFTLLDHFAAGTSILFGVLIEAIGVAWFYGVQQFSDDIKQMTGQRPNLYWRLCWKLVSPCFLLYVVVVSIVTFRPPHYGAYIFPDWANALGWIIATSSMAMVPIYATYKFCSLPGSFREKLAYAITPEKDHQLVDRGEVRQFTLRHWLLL

Row | Structure (SMILES) | IC50 [1] | IC50 [2]
1 | CCN(CCCl)Cc1ccc(C)cc1 | 3.05 µM | 78.4 µM
2 | CCN(CCO)Cc1ccccc1C | 137 µM | 1050 µM
3 | CCN(CCO)Cc1cccc(C)c1 | 49 µM | 250 µM
4 | CCN(CCCl)Cc1cccc(C)c1 | 0.77 µM | 28.6 µM
5 | CCN(CCCl)Cc1ccccc1Br | 0.05 µM | 5.87 µM
6 | CCN(CCO)Cc1ccccc1Br | 78 µM | 640 µM
7 | CCN(CCCl)Cc1ccccc1OC | 31.1 µM | 303 µM
8 | ClCCNCc1ccccc1Br | 50.2 µM | 326 µM
9 | CCN(CCCl)Cc1ccc(OC)cc1 | 29.8 µM | 147 µM
10 | CCN(CCCl)Cc1cccc(OC)c1 | 23.2 µM | 127 µM
